A selection: hits, their analogues and other compounds. The true share with any hit is near 2.1%.
ASAP1 GAP inh: ASAP1 ArfGAP inhibition | Q9ULH1 | inhibition, % at 16.5 µM | 0.19% of 360,000 active | ASAP1-stimulated ARF1 GTP hydrolysis, GDP FP detection; in the data active means inhibition above about 25%;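 further: 0% = vehicle with enzyme and substrate and 100% = no enzyme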
Target sequence (Q9ULH1 325-724 limits assumed): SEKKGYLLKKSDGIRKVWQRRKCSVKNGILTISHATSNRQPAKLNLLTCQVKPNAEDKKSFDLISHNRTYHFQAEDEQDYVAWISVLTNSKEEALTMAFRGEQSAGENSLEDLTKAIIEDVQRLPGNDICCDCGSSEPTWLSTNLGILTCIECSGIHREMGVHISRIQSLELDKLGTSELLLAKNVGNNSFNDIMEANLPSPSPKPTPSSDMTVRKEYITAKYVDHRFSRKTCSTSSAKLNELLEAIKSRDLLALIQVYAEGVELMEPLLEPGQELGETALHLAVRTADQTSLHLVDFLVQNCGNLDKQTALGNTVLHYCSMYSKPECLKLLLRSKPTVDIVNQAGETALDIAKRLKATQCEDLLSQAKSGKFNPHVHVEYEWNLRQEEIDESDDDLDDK
ARFGAP1 inh: inhibitors of rat ARFGAP1; Q62848; Arfgap1-stimulated ARF1 GTP hydrolysis, GDP FP detection; inhibition, % at 16.5 µM; 0.26% of 360,000 active; AID 651572;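 active means inhibition above a per-plate limit, mean inhibition of low control wells plus 3 SD, cut at about 25% in these data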;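 further: 0% = DMSO wells with enzyme and 100% = wells lacking Arfgap1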
Target sequence (Q62848 1-136 limits assumed): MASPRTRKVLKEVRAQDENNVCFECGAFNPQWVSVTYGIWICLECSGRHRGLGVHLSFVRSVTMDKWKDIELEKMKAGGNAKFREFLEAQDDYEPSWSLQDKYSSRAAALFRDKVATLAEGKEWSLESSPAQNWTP
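system = rat Arfgap1 catalytic domain, aa 1-136 | technique = FP, GDP Alexa 633 tracer displaced from anti-GDP antibody, 620/688 nm | compound = one concentration, 16.5 µM, DMSO 1.26% | medium = HEPES-based buffer, pH 7.5 | timing = compound-enzyme preincubation 20 min, reaction 120 min, detection 60 min, 25 °C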
SUMO Mot1 rescue: SUMOylation pathway inhibition by Mot1-301 growth rescue; S. cerevisiae Mot1-301 growth rescue, ATP luminescence, 38.5C; percent above DMSO median, 100 means doubled; growth rescue, % at 18.8 µM; 1% of 320,000 active; AID 2716;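 active means every valid replicate shows activation above 250% relative to neutral control wells; inactive means the rest, any valid replicate at or below 250%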;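 further: OY570 slx delta 5 strain wells were the positive control but not used for scaling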
APOBEC3G inh: inhibitors of human APOBEC3G DNA deaminase | 0.28% of 330,000 active | inhibition, % at 20 µM | Q9HC16 | recombinant A3G, ssDNA deamination FAM/TAMRA fluorescence;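 active means inhibition of at least 40% at 20 µM, with no more than 30% in the related APOBEC3A deaminase screen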;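 further: plate controls were DMSO wells with A3G for no effect and wells lacking A3G enzyme for full effect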
APOBEC3A inh: human APOBEC3A DNA deaminase inhibition. recombinant A3A, FAM/TAMRA ssDNA deamination fluorescence. inhibition, % at 20 µM. 0.41% of 330,000 active. AID 493011;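 active means at least 40% inhibition at 20 µM here, with at most 30% in a related deaminase screen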;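 further: plate controls were A3A with DMSO for no effect and wells lacking A3A enzyme for full effect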
Target sequence (P31941 whole entry, looked up): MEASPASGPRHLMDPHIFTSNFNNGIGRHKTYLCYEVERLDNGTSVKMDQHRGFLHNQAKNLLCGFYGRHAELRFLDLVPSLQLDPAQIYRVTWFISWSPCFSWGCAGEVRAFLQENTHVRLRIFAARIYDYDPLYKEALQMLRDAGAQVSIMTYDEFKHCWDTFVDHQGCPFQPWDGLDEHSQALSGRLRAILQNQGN
C2C12 statin: protects C2C12 myotubes from simvastatin toxicity | ATP luminescence, 48 h; scaled: DMSO 0, geranylgeraniol control 100 | rescue of ATP level, % at 7.49 µM | 0.78% of 330,000 active;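 active means mean ATP rescue above about 67%, or every replicate alone reaching that limit, limit read from the data, passing the limit was not always enough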;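 further: myotubes were challenged with 10 µM simvastatin during compound exposure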
Numbers without * were called inactive; . = not tested or not shown.

SMILES | ASAP1 GAP inh | ARFGAP1 inh | SUMO Mot1 rescue | APOBEC3G inh | APOBEC3A inh | C2C12 statin
Cn1c(=O)cc(Nc2ccccc2)[nH]c1=O | -6.8 | -9.0 | -1.7 | -2.5 | -0.1 | 1.6
O=C(Nc1ccc(C2=NCCN2)cc1)c1ccc(C(=O)Nc2ccc(C3=NCCN3)cc2)c([N+](=O)[O-])c1 | 3.2 | 26.9* | -21.2 | 20.3 | 17.5 | .
COc1ccccc1N(CC(=O)Nc1ccc2c(c1)OCCO2)S(C)(=O)=O | -7.8 | 0.4 | -1.9 | -7.1 | -4.6 | 121.9*
Cn1cnc2nc[nH]c2c1=S | 12.4 | 9.3 | . | . | . | 74.8*
CCC(=O)c1ccc(OCC(=O)O)cc1 | -9.7 | 9.5 | . | . | . | 106.8*
CC(C)C#Cc1ccc([C@H]2[C@@H](C#N)N(C(=O)CN(C)C)[C@@H]2CO)cc1 | . | . | . | . | . | -27.8
C[C@H]1CN([C@@H](C)CO)C(=O)c2cccc(NC(=O)c3cnccn3)c2O[C@H]1CN(C)C(=O)NC1CCCCC1 | . | . | . | . | . | -10.5
C[C@@H]1CN([C@@H](C)CO)S(=O)(=O)c2ccc(-c3ccc(F)cc3)cc2O[C@@H]1CN(C)C(=O)Nc1ccccc1F | . | . | . | . | . | -63.6
O=C(NCC[C@H]1CC[C@H](NC(=O)c2ccccc2F)[C@H](CO)O1)c1ccc2c(c1)OCO2 | . | . | . | . | . | -1.0
C/C(=N/NS(=O)(=O)c1ccc(Br)cc1)c1ccc(NC(=O)c2ccc(C)o2)cc1 | 13.9 | 7.4 | 11.9 | -5.1 | -2.8 | 75.5*
CC12COC3(C(=O)Nc4nccs4)CC1CCC32C (stereo not given) | 7.1 | 12.6 | -9.9 | -6.4 | -2.5 | -6.7
C[C@H](CO)N1C[C@H](C)[C@@H](CN(C)C(=O)C2CC2)Oc2cc(C#CCN(C)C)ccc2S1(=O)=O | . | . | . | . | . | -26.2
Cc1ccc(S(=O)(=O)Nc2ccc3c(c2)CC(=O)N([C@H](C)CO)C[C@@H](C)[C@H](CN(C)Cc2ccc(C(=O)O)cc2)O3)cc1 | . | . | . | . | . | -12.4
O=C(Nc1ccc2c(c1)OCO2)N[C@H]1CC[C@H](CCNC(=O)C2CCOCC2)O[C@@H]1CO | . | . | . | . | . | -1.6
COc1ccc(NC(=O)N(C)C[C@H]2Oc3ccc(NS(=O)(=O)c4ccc(F)cc4)cc3CC(=O)N([C@H](C)CO)C[C@@H]2C)cc1 | . | . | . | . | . | -7.9
C[C@@H]1CN([C@H](C)CO)C(=O)c2cccc(NC(=O)Nc3ccc4c(c3)OCO4)c2O[C@@H]1CN(C)C(=O)Nc1ccc(F)cc1 | . | . | . | . | . | -7.3
CN(C[C@@H]1N[C@H](CO)[C@@H]1c1ccc(C2=CCCCC2)cc1)S(C)(=O)=O | . | . | . | . | . | -15.9
COc1ccc(S(=O)(=O)C(C#N)c2nc3ccccc3nc2N2CCCCC2)cc1 (stereo not given) | 7.6 | 6.9 | -3.0 | 41.2* | -1.2 | 21.2
COc1cc(/C=C(/C(=O)c2cccs2)c2nc3ccccc3[nH]2)ccc1O | 3.2 | -7.0 | . | 2.5 | 3.0 | 6.5
O=C(N/N=C\c1coc2ccccc2c1=O)c1ccco1 | 0.7 | 10.2 | 460.9* | -3.5 | -0.6 | .
C[C@@H]1CCCCO[C@@H](CN(C)C(=O)Nc2cccc3ccccc23)[C@@H](C)CN([C@H](C)CO)C(=O)c2cc(NC(=O)Nc3ccc4c(c3)OCO4)ccc2O1 | . | . | . | . | . | 37.1
O=C(CN1CCN(CCOCCO)CC1)N1c2ccccc2Sc2ccc(Cl)cc21 | . | . | -14.0 | -6.7 | -2.9 | 108.2*
COc1ccc(Cc2nnc(Nc3ccccc3)s2)cc1Br | -11.5 | -1.3 | 12.1 | -2.2 | 2.3 | 76.9*
Cc1c(NC(=O)c2cc(-c3ccccc3)on2)c(=O)n(-c2ccccc2)n1C | 3.3 | 2.7 | 0.9 | 0.4 | 2.0 | -8.5
CCCC(=O)Nc1ccc2c(c1)C(=O)N(C)C[C@H](OC)[C@@H](C)CN(Cc1cccc(F)c1)[C@H](C)CO2 | . | . | . | . | . | -1.6
SMILES | ASAP1 GAP inh | ARFGAP1 inh | SUMO Mot1 rescue | APOBEC3G inh | APOBEC3A inh | C2C12 statin
CCc1ccc(C(O)(CC(C)C)C(CN2CCOCC2)c2ccccc2)cc1 (stereo not given) | 8.9 | 2.5 | 156.6 | -5.1 | -1.3 | 106.1*
C[C@@H]1CCCCO[C@H](CN(C)S(=O)(=O)c2ccc(F)cc2)[C@H](C)CN([C@@H](C)CO)C(=O)c2cc(NC(=O)Cc3ccccc3)ccc2O1 | . | . | . | . | . | 152.3*
CC(C)(C)c1cc(CCC(=O)NCC2CCCO2)cc(C(C)(C)C)c1O (stereo not given) | -10.5 | -3.0 | 298.0* | -7.6 | -2.4 | 1.2
Cc1nnc2n(-c3ccccc3)c(=O)c3c4c(sc3n12)COC(C)(C)C4 | -7.5 | -6.3 | 2.2 | 9.3 | 3.0 | 105.0*
COc1ccc(C(O)(CC(C)C)C(CN2CCOCC2)c2ccccc2)cc1 (stereo not given) | -3.1 | -5.0 | 368.9 | -7.3 | -1.6 | 29.7
Cc1nc(NCc2ccco2)c2cn[nH]c2n1 | -10.0 | -8.4 | . | . | . | 95.3*
S=c1nc(-c2ccccc2)[nH]n1-c1ccccc1 | -14.5 | -2.3 | -9.1 | . | . | 15.8
COc1ccc(S(=O)(=O)Nc2ccc3c(c2)C(=O)N([C@H](C)CO)C[C@@H](C)[C@H](CN(C)S(=O)(=O)c2ccc(F)cc2)OCCCC[C@H](C)O3)cc1 | . | . | . | . | . | 158.6*
COc1ccc2c(c1)OC[C@H]1[C@H]2N2C(=O)c3cc(OC)ccc3NC(=O)[C@@]2(C)[C@H]1c1ccccc1 | 13.5 | -2.9 | 355.8* | -6.8 | -3.5 | -0.6
COc1ccc(C2c3[nH]c4ccccc4c3C[C@H]3C(=O)N(c4ccccc4C(=O)N4CCC(C(=O)O)CC4)C(=O)N23)cc1 (stereo not given in full) | 6.5 | 12.1 | 342.5* | -7.9 | -2.4 | -1.4
CO[C@H]1CN(C)C(=O)c2cc(NS(=O)(=O)Cc3ccccc3)ccc2OC[C@@H](C)NC[C@H]1C | . | . | . | . | . | 4.6
O=C(Nc1ccc2c(c1)[C@H]1C[C@H](CC(=O)N3CCCCC3)O[C@H](CO)[C@H]1O2)C1CCC1 | . | . | . | . | . | 9.4
CC(C)[C@H](N)C(=O)NC[C@H](CC(=O)NC[C@H]1CC[C@H](C(=O)O)CC1)c1ccc(Cl)cc1 | 1.5 | 7.2 | 16.2 | -1.8 | 0.0 | 3.8
Cc1c(Cl)cccc1NC(=O)CNC(=O)Cc1n[nH]c(=O)c2ccccc12 | -14.8 | -16.8 | -27.0 | -8.5 | 6.7 | 110.1*
CN(c1ccc(C(=O)Nc2cccnc2)cc1)S(=O)(=O)c1ccc(Cl)cc1 | -4.5 | 5.7 | -13.1 | 1.3 | 1.3 | 5.1
CCC(=O)N1c2ccc(S(=O)(=O)N3CCN(CC)CC3)cc2CC1C (stereo not given) | -7.6 | 1.6 | 4.7 | -1.8 | -0.9 | -4.4
Cc1cc(NCCCn2ccnc2)n2nc(-c3ccc(Cl)cc3)cc2n1 | 3.2 | -3.9 | 21.3 | -1.0 | 0.3 | .
COc1ccc(CN(C)C[C@@H]2Oc3ccc(NS(=O)(=O)c4ccc(OC)cc4)cc3CC(=O)N([C@H](C)CO)C[C@@H]2C)cc1 | . | . | . | . | . | 10.5

Compound activity from PubChem.
